The test concerns CAspII. In words: Michaelis-Menten kinetics of L-asparagine hydrolysis. It is filed as biochemical, uncultured Gemmatimonadota bacterium. The conditions noted are these: free enzyme; assay pH and temperature only in supplement. The gist of the method:
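Synthetic codon-optimised gene fused to a C-terminal His6 tag in pET21a(+) and expressed in E. coli. Mid-log cultures in LB were induced with 0.2 mM IPTG for 3 hours at 30°C. Protein was purified on nickel-agarose; the preparation was enriched but not fully pure. Km was fitted to the classical Michaelis-Menten equation with L-asparagine as substrate, reported as mean ± SEM.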

Structures are written as SMILES.

With `NC(=O)C[C@H](N)C(=O)O` [L-asparagine], the Michaelis-Menten constant (Km) amounted to 350 ± 20 µM.

The record behind these values is publication PMC7797908 (iScience, 2021).
